Experimental data reported in ChEMBL document CHEMBL1121674, “Gastric antisecretory agents. 2. Antisecretory activity of 9-[(aminoalkyl)thio]-9H-xanthenes and 5-[(aminoalkyl)thio]-5H-[1]benzopyrano[2,3-b]pyridines” (1981).

Experiments:
Canis familiaris [1] = assay: Percent reduction of histamine stimulated gastric acid secretion in adult mongrel dog after intravenous administration at 5 mg/kg.; format: functional, Canis lupus familiaris, Stomach
Outline: (§1)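 Heidenhain-pouch mongrel dogs given histamine infusion at 0.4 (μg/kg)/min. Compound given iv 1 h after infusion start. 30-min collections, volume recorded and aliquot titrated for acid. AO = volume × acid concentration, summed for 3 h post-dose and divided by 3-h control AO from the same dog. % inhibition = 100 − percent of control. Usually one dog per compound.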

Rattus norvegicus = assay: Percent reduction of gastric acid secretion in pylorus ligated rat after intraperitoneal administration at 40 mg/kg.; format: functional, Stomach
Outline: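 Male Charles River CD outbred albino rats, 150-200 g, pylorus ligated; compound dissolved in 2.5% Tween 80 and given ip (0.5 mL/200 g) at ligation. Stomachs removed after 4 h. Gastric content volume recorded, acid titrated with 0.1 N NaOH to pH 7.0, AO in mequiv/4 h. Six rats per compound, eight controls; % inhibition = 100 − 100×(mean test AO/mean control AO); Student's t test.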

Canis familiaris [2] = assay: Percent reduction of histamine stimulated gastric acid secretion in adult mongrel dog after peroral administration of compound at 8 mg/kg; format: functional, Canis lupus familiaris, Stomach; conditions: route oral
Outline: (§2)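 Heidenhain-pouch mongrel dogs given histamine infusion at 0.4 (μg/kg)/min. Compound given orally by gavage 1 h after infusion start. 30-min secretions collected and titrated for acid. AO = volume × acid concentration, summed over 3 h after dosing and expressed against 3-h control AO in the same dog. % inhibition = 100 − percent of control. Usually a single dog.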

Canis familiaris [3] = assay: Percent reduction of histamine stimulated gastric acid secretion in adult mongrel dog after peroral administration of compound at 8 mg/kg; Animal vomited upon compound administration; format: functional, organism-based; design: dose 8 mg/kg; conditions: Canis lupus familiaris, Stomach; outline: as §2
Canis familiaris [4] = assay: Percent reduction of histamine stimulated gastric acid secretion in adult mongrel dog after intravenous administration of compound at 5 mg/kg; stimulated gastric acid secretion; format: functional, organism-based; design: dose 5 mg/kg; conditions: Canis lupus familiaris, Stomach; outline: as §1

Row | Compound | Reduction (Canis familiaris [1]) | Reduction (Rattus norvegicus) | Reduction (Canis familiaris [2]) | Reduction (Canis familiaris [3]) | Reduction (Canis familiaris [4])
1 | CN(C)CCSC1c2ccccc2Oc2ncccc21.Cl (stereo not drawn) | <30% | 79% | – | – | –
2 | COc1ccc2c(c1)C(SCCN(C)C)c1ccccc1O2.Cl (stereo not drawn) | <30% | 63% | – | – | –
3 | Cc1cccc2c1Oc1ccccc1C2SCCN1CCOCC1.Cl (stereo not drawn) | <30% | 71% | – | – | –
4 | COc1ccc2c(c1)Oc1ccccc1C2SCCN1CCOCC1.Cl (stereo not drawn) | 77% | 44% | <30% | – | –
5 | Cl.NCCCSC1c2ccccc2Oc2ccccc21 | 68% | 44% | – | Animal vomited upon compound administration | –
6 | Cc1ccc2c(c1)C(SCCN1CCCCC1)c1ccccc1O2.Cl (stereo not drawn) | <30% | 88% | – | – | –
7 | COc1ccc2c(c1)C(SCCN1CCOCC1)c1ccccc1O2.Cl (stereo not drawn) | – | 94% | – | – | stimulated gastric acid secretion
8 | Cl.NCCCSC1c2ccccc2Oc2c(Cl)cccc21 (stereo not drawn) | 33% | 99% | – | – | –
9 | Cl.c1ccc2c(c1)Oc1ccccc1C2SCCCN1CCOCC1 | 47% | 98% | – | – | –
10 | Cl.Clc1cccc2c1Oc1ccccc1C2SCCN1CCOCC1 (stereo not drawn) | 42% | 86% | – | – | –
11 | CN(C)CCSC1c2ccccc2Oc2ccccc21.Cl | <30% | 65% | – | – | –
12 | Cl.c1ccc2c(c1)Oc1ccccc1C2SCCCN1CCCCC1 | 30% | 88% | – | – | –
13 | Cl.c1ccc2c(c1)Oc1ccccc1C2SCCN1CCOCC1 | 56% | 93% | <30% | – | –
14 | Cl.NCCSC1c2ccccc2Oc2ccccc21 | <30% | 35% | – | – | –
15 | Cl.NCCCSC1c2ccccc2Oc2cc(Cl)ccc21 (stereo not drawn) | <30% | 79% | – | – | –
16 | Cc1ccc2c(c1)C(SCCN1CCOCC1)c1ccccc1O2.Cl (stereo not drawn) | 50% | 93% | – | – | –
17 | Cl.NCCCSC1c2ccccc2Oc2ccc(Cl)cc21 (stereo not drawn) | 39% | 89% | – | – | –

Row | Compound | Reduction (Canis familiaris [1]) | Reduction (Rattus norvegicus) | Reduction (Canis familiaris [2]) | Reduction (Canis familiaris [3]) | Reduction (Canis familiaris [4])
18 | COc1ccc2c(c1)Oc1ccccc1C2SCCN1CCCCC1.Cl (stereo not drawn) | <58% | 47% | <30% | – | –
19 | Cc1cccc2c1Oc1ccccc1C2SCCCN.Cl (stereo not drawn) | 87% | 71% | – | Animal vomited upon compound administration | –
20 | Cl.NCCSC1c2ccccc2Oc2ccc(Cl)cc21 (stereo not drawn) | <30% | 74% | – | – | –
21 | Cl.c1ccc2c(c1)Oc1ncccc1C2SCCCN1CCOCC1 (stereo not drawn) | – | 62% | – | – | –
22 | Cc1ccc2c(c1)C(SCCCN)c1ccccc1O2.Cl (stereo not drawn) | 80% | 100% | <50% | – | –
23 | Cl.Clc1cccc2c1Oc1ccccc1C2SCCN1CCCCC1 (stereo not drawn) | 44% | 87% | – | – | –
24 | Cl.c1ccc2c(c1)Oc1ccccc1C2SCCN1CCCCC1 | <30% | 98% | – | – | –
25 | CN/C(=N\CCSCc1nc[nH]c1C)NC#N [CIMETIDINE] | 84% | 74% | 86% | – | –
26 | Cl.Clc1ccc2c(c1)Oc1ccccc1C2SCCN1CCOCC1 (stereo not drawn) | 39% | 70% | – | – | –
27 | COc1ccc2c(c1)C(SCCN1CCCCC1)c1ccccc1O2.Cl (stereo not drawn) | <30% | 73% | – | – | –
28 | Cl.NCCSC1c2ccccc2Oc2ncccc21 (stereo not drawn) | <30% | <30% | – | – | –
29 | Cl.c1ccc2c(c1)Oc1ncccc1C2SCCN1CCCCC1 (stereo not drawn) | 63% | 61% | <30% | – | –
30 | Cl.c1ccc2c(c1)Oc1ncccc1C2SCCN1CCOCC1 (stereo not drawn) | 66% | 64% | – | – | –
31 | CN(C)CCSC1c2ccccc2Oc2ccc(Cl)cc21.Cl (stereo not drawn) | <30% | 55% | – | – | –
32 | Cl.Clc1ccc2c(c1)Oc1ccccc1C2SCCN1CCCCC1 (stereo not drawn) | <30% | 80% | – | – | –
33 | Cc1cccc2c1Oc1ccccc1C2SCCN1CCCCC1.Cl (stereo not drawn) | <30% | 85% | – | – | –
